# Source: ChEMBL document CHEMBL1159061, “Synthesis and biological properties of iron chelators based on a bis-2-(2-hydroxy-phenyl)-thiazole-4-carboxamide or -thiocarboxamide (BHPTC) scaffold” (Bioorg Med Chem, 2010)
# Activity calls are given as the source filed them. No cut-off for these calls is given here.
# Assays:
# [1] = Induction of iron chelating activity by calcein fluorescence assay; format: physicochemical
# Outline: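 Cell-free calcein assay in 20 mM HEPES, 150 mM NaCl, pH 7.3, at 20 °C with orbital stirring. Calcein was quenched with iron(III) for 6 h to maximal quenching. Fluorescence recovery (ex 485/em 520 nm) was followed for 1 h at various chelator concentrations, and the initial dequenching rate was derived from the kinetics. Three independent experiments.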
# [2] = Antiproliferative activity against human HepaRG cells after 72 hrs by MTT assay; format: functional, cell-based
# Outline: (§1)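 Proliferating HepaRG cells at day 4 (seeded at 2.5×10⁴/cm² in William's E, 10% FCS, insulin, glutamine, hydrocortisone) were exposed for 72 h to a concentration series, with or without added iron(III) as each line states. Viability was read by MTT (0.5 mg/L as printed) for 3 h in serum-free medium, DMSO-solubilized formazan at 535 nm, expressed as % of control SDH activity.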
# [3] = Antiproliferative activity against human HepaRG cells after 72 hrs by MTT assay in presence of iron(3); format: functional, cell-based; outline: as §1
# HepaRG = experiment: Cytotoxicity against human HepaRG cells assessed as increase in extracellular LDH release at >100 uM after 72 hrs in presence of iron(3); format: functional, cell-based
# KB [4] = experiment: Antiproliferative activity against human KB cells at 10 uM after 72 hrs by MTS assay; format: functional
# Outline: (§2)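 Cells grown under 5% CO2: KB and HepG2 in DMEM with 10% FCS, penicillin, streptomycin and fungizone; HCT116, HT29, HCT15, MCF7, MCF7R, SK-OV3, PC-3, A549, HL60, K562 and SF268 in RPMI. Cells were plated in 96-well plates and dosed 24 h later from DMSO stocks (controls 1% DMSO final). After 72 h, MTS was added for 3 h at 37 °C and absorbance read at 490 nm. Inhibition = (1 − OD treated/OD control)×100, in triplicate.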
# KB [5] = experiment: Antiproliferative activity against human KB cells at 1 uM after 72 hrs by MTS assay; format: functional; outline: as §2
# HCT-116 [6] = experiment: Antiproliferative activity against human HCT116 cells at 10 uM after 72 hrs by MTS assay; format: functional; details: HCT-116, 72 h; outline: as §2
# HCT-116 [7] = experiment: Antiproliferative activity against human HCT116 cells at 1 uM after 72 hrs by MTS assay; format: functional; details: HCT-116, 72 h; outline: as §2
# HT-29 [8] = experiment: Antiproliferative activity against human HT-29 cells at 10 uM after 72 hrs by MTS assay; format: functional; details: HT-29, 72 h; outline: as §2
# HT-29 [9] = experiment: Antiproliferative activity against human HT-29 cells at 1 uM after 72 hrs by MTS assay; format: functional; details: HT-29, 72 h; outline: as §2
# HCT-15 [10] = experiment: Antiproliferative activity against human HCT15 cells at 10 uM after 72 hrs by MTS assay; format: functional; details: HCT-15, 72 h; outline: as §2
# HCT-15 [11] = experiment: Antiproliferative activity against human HCT15 cells at 1 uM after 72 hrs by MTS assay; format: functional; details: HCT-15, 72 h; outline: as §2
# MCF7 [12] = experiment: Antiproliferative activity against human MCF7 cells at 10 uM after 72 hrs by MTS assay; format: functional; details: MCF7, 72 h; outline: as §2
# MCF7 [13] = experiment: Antiproliferative activity against human MCF7 cells at 1 uM after 72 hrs by MTS assay; format: functional; details: MCF7, 72 h; outline: as §2
# MCF7 [14] = experiment: Antiproliferative activity against doxorubicin-resistant human MCF7 cells at 10 uM after 72 hrs by MTS assay; format: functional; details: MCF7, 72 h; outline: as §2
# MCF7 [15] = experiment: Antiproliferative activity against doxorubicin-resistant human MCF7 cells at 1 uM after 72 hrs by MTS assay; format: functional; details: MCF7, 72 h; outline: as §2
# A549 [16] = experiment: Antiproliferative activity against human A549 cells at 10 uM after 72 hrs by MTS assay; format: functional; details: A549, 72 h; outline: as §2
# A549 [17] = experiment: Antiproliferative activity against human A549 cells at 1 uM after 72 hrs by MTS assay; format: functional; details: A549, 72 h; outline: as §2
# PC-3 [18] = experiment: Antiproliferative activity against human PC3 cells at 10 uM after 72 hrs by MTS assay; format: functional; details: PC-3, 72 h; outline: as §2
# PC-3 [19] = experiment: Antiproliferative activity against human PC3 cells at 1 uM after 72 hrs by MTS assay; format: functional; details: PC-3, 72 h; outline: as §2
# SF-268 [20] = experiment: Antiproliferative activity against human SF268 cells at 10 uM after 72 hrs by MTS assay; format: functional; details: SF-268, 72 h; outline: as §2
# SF-268 [21] = experiment: Antiproliferative activity against human SF268 cells at 1 uM after 72 hrs by MTS assay; format: functional; details: SF-268, 72 h; outline: as §2
# SK-OV-3 [22] = experiment: Antiproliferative activity against human SKOV3 cells at 10 uM after 72 hrs by MTS assay; format: functional; details: SK-OV-3, 72 h; outline: as §2
# SK-OV-3 [23] = experiment: Antiproliferative activity against human SKOV3 cells at 1 uM after 72 hrs by MTS assay; format: functional; details: SK-OV-3, 72 h; outline: as §2
# HL-60 [24] = experiment: Antiproliferative activity against human HL60 cells at 10 uM after 72 hrs by MTS assay; format: functional; details: HL-60, 72 h; outline: as §2
# HL-60 [25] = experiment: Antiproliferative activity against human HL60 cells at 1 uM after 72 hrs by MTS assay; format: functional; details: HL-60, 72 h; outline: as §2
# K562 [26] = experiment: Antiproliferative activity against human K562 cells at 10 uM after 72 hrs by MTS assay; format: functional; details: K562, 72 h; outline: as §2
# K562 [27] = experiment: Antiproliferative activity against human K562 cells at 1 uM after 72 hrs by MTS assay; format: functional; details: K562, 72 h; outline: as §2
# HepG2 [28] = experiment: Antiproliferative activity against human HepG2 cells at 10 uM after 72 hrs by MTS assay; format: functional; details: HepG2, 72 h; outline: as §2
# HepG2 [29] = experiment: Antiproliferative activity against human HepG2 cells at 1 uM after 72 hrs by MTS assay; format: functional; details: HepG2, 72 h; outline: as §2
# Hepatocyte = experiment: Cytoprotective activity in human hepatocytes assessed as inhibition of FeNTA-induced increase in extracellular LDH activity relative to control; format: functional; design: scale not given: the % may be the effect or the level left
SMILES,IC50 [1] [µM],IC50 [2] [µM],IC50 [3] [µM],inhibition at 10 µM (KB [4]) [%],inhibition at 1 µM (KB [5]) [%],inhibition at 10 µM (HCT-116 [6]) [%],inhibition at 1 µM (HCT-116 [7]) [%],inhibition at 10 µM (HT-29 [8]) [%],inhibition at 1 µM (HT-29 [9]) [%],inhibition at 10 µM (HCT-15 [10]) [%],inhibition at 1 µM (HCT-15 [11]) [%],inhibition at 10 µM (MCF7 [12]) [%],inhibition at 1 µM (MCF7 [13]) [%],inhibition at 10 µM (MCF7 [14]) [%],inhibition at 1 µM (MCF7 [15]) [%],inhibition at 10 µM (A549 [16]) [%],inhibition at 1 µM (A549 [17]) [%],inhibition at 10 µM (PC-3 [18]) [%],inhibition at 1 µM (PC-3 [19]) [%],inhibition at 10 µM (SF-268 [20]) [%],further results
COC(=O)c1ccc(O)c(-c2nc(C(=O)NCCOCCOCCNC(=O)c3csc(-c4cc(C(=O)OC)ccc4O)n3)cs2)c1,1,64,78,28,0,13,0,4,0,14,11,4,0,19,0,11,0,37,8,19,Activity (HepaRG): Active; inhibition at 1 µM (SF-268 [21]): 0%; inhibition at 10 µM (SK-OV-3 [22]): 22%; inhibition at 1 µM (SK-OV-3 [23]): 10%; inhibition at 10 µM (HL-60 [24]): 0%; inhibition at 1 µM (HL-60 [25]): 0%; inhibition at 10 µM (K562 [26]): 10%; inhibition at 1 µM (K562 [27]): 2%; inhibition at 10 µM (HepG2 [28]): 26%; inhibition at 1 µM (HepG2 [29]): 0%; Activity (Hepatocyte): 148%
COC(=O)c1ccc(O)c(-c2nc(C(=S)NCCOCCOCCNC(=S)c3csc(-c4cc(C(=O)OC)ccc4O)n3)cs2)c1,0.5,42,50,58,5,69,6,3,0,42,1,10,0,64,0,98,8,54,10,62,inhibition at 1 µM (SF-268 [21]): 0%; inhibition at 10 µM (SK-OV-3 [22]): 45%; inhibition at 1 µM (SK-OV-3 [23]): 10%; inhibition at 10 µM (HL-60 [24]): 52%; inhibition at 1 µM (HL-60 [25]): 0%; inhibition at 10 µM (K562 [26]): 53%; inhibition at 1 µM (K562 [27]): 1%; inhibition at 10 µM (HepG2 [28]): 43%; inhibition at 1 µM (HepG2 [29]): 0%
